ChEMBL document CHEMBL4359917, “Design, synthesis, and biological evaluation of novel benzodiazepine derivatives as anticancer agents through inhibition of tubulin polymerization in vitro and in vivo” (Eur J Med Chem, 2019)

Key:
[1] = tested on: A549; test: Antiproliferative activity against human A549 cells assessed as cell growth inhibition measured after 48 hrs by MTT assay; format: functional, cell-based; conditions: A549, 48 h
Method in brief: (§1)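 Cancer cell lines exposed to compounds for 48 h; viability read by MTT assay. IC50 reported as mean ± SD from at least three independent experiments.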

[2] = tested on: HeLa; test: Antiproliferative activity against human HeLa cells assessed as cell growth inhibition measured after 48 hrs by MTT assay; format: functional, cell-based; method in brief: as §1
[3] = tested on: HepG2; test: Antiproliferative activity against human HepG2 cells assessed as cell growth inhibition measured after 48 hrs by MTT assay; format: functional, cell-based; conditions: HepG2, 48 h; method in brief: as §1
[4] = tested on: HCT-116; test: Antiproliferative activity against human HCT116 cells assessed as cell growth inhibition measured after 48 hrs by MTT assay; format: functional, cell-based; conditions: HCT-116, 48 h; method in brief: as §1
[5] = tested on: MDA-MB-231; test: Antiproliferative activity against human MDA-MB-231 cells assessed as cell growth inhibition measured after 48 hrs by MTT assay; format: functional, cell-based; conditions: MDA-MB-231, 48 h; method in brief: as §1
[6] = Metabolic stability in Sprague-Dawley rat liver microsomes assessed as parent compound remaining after 30 mins in presence of NADPH by HPLC-UV-MS analysis; format: ADME, Microsome; conditions: read-out: Stability
Method in brief: (§2)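 Compound incubated with rat liver microsomes in buffer containing an NADPH regenerating system. Percentage of parent remaining was determined at time points up to 180 min, and half-life was derived.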

[7] = Metabolic stability in Sprague-Dawley rat liver microsomes assessed as parent compound remaining after 60 mins in presence of NADPH by HPLC-UV-MS analysis; format: ADME, Microsome; conditions: read-out: Stability; method in brief: as §2
[8] = Metabolic stability in Sprague-Dawley rat liver microsomes assessed as parent compound remaining after 90 mins in presence of NADPH by HPLC-UV-MS analysis; format: ADME, Microsome; conditions: read-out: Stability; method in brief: as §2
[9] = Metabolic stability in Sprague-Dawley rat liver microsomes assessed as parent compound remaining after 120 mins in presence of NADPH by HPLC-UV-MS analysis; format: ADME, Microsome; conditions: read-out: Stability; method in brief: as §2
[10] = Metabolic stability in Sprague-Dawley rat liver microsomes assessed as parent compound remaining after 150 mins in presence of NADPH by HPLC-UV-MS analysis; format: ADME, Microsome; method in brief: as §2
[11] = Half-life in Sprague-Dawley rat liver microsomes in presence of NADPH by HPLC-UV-MS analysis; format: ADME, Microsome; method in brief: as §2
[12] = in vitro; conditions: Sprague-Dawley, rat, liver microsomes
[13] = tested on: A549; test: Antitumour activity against human A549 cells xenografted in BALB/c nude mouse assessed as tumour volume at 30 mg/kg, ip administered every other day measured at day 26 by electronic caliper method (reference value: 2006.37 mm3); format: functional
[14] = tested on: A549; test: Antitumour activity against human A549 cells xenografted in BALB/c nude mouse assessed as tumour weight at 30 mg/kg, ip administered every other day measured at day 26 by electronic caliper method (reference value: 1.894 g); format: functional
[15] = tested on: A549; test: Antitumour activity against human A549 cells xenografted in BALB/c nude mouse assessed as tumour growth inhibition at 30 mg/kg, ip administered every other day measured at day 26 by electronic caliper method relative to control; format: functional; conditions: 624 h, read-out: GI
[16] = Toxicity in BALB/c nude mouse xenografted with human A549 cells assessed as effect on body weight at 30 mg/kg, ip administered every other day measured for 26 days; format: organism-based; conditions: in vivo, 624 h
[17] = Solubility of compound in water; format: physicochemical; conditions: buffer

| SMILES | IC50 [1] | IC50 [2] | IC50 [3] | IC50 [4] | IC50 [5] | other results |
| --- | --- | --- | --- | --- | --- | --- |
| COc1ccc2c(c1O)NC(=O)CN=C2c1cc(OC)c(OC)c(OC)c1 | 0.00915 µM | 0.0181 µM | 0.0157 µM | 0.0166 µM | 0.0546 µM | remaining at 0.5 h [6]: 94.3%; remaining at 1 h [7]: 85.5%; remaining at 1.5 h [8]: 76.2%; remaining at 2 h [9]: 65.3%; remaining at 2.5 h ([10]; Sprague-Dawley, liver microsomes, read-out: Stability): 55.2%; half-life [11]: 2.62 h; remaining at 3 h [12]: 49.9% |
| COc1ccc2c(c1O)NC(=O)CN=C2c1cc2c(c(OC)c1)OC(C)(C)C=C2 | 0.0562 µM | 0.0347 µM | 0.0305 µM | 0.0139 µM | 0.069 µM |  |
| COc1ccc(/C=C\c2cc(OC)c(OC)c(OC)c2)cc1O [COMBRETASTATIN A4] |  |  |  |  |  | remaining at 0.5 h [6]: 66.3%; remaining at 1 h [7]: 36.4%; remaining at 1.5 h [8]: 21.6%; remaining at 2 h [9]: 17.9%; Stability ([10]; microsomes, 2.5 h): Unstable; half-life [11]: < 1 h |
| COc1cc(C2=NCC(=O)Nc3c2ccc(OC)c3OP(=O)([O-])[O-])cc(OC)c1OC.[Na+].[Na+] |  |  |  |  |  | Activity [13]: 408.17 mm3; Activity [14]: 0.415 g; inhibition in vivo at 30 mg/kg [15]: 77.7% |
| COc1cc(-c2c(C)c(=O)[nH]c3c(O)c(OC)ccc23)cc(SC)c1OC | 0.086 µM | 0.158 µM | 0.303 µM | 0.229 µM | 0.133 µM |  |
| COc1ccc2c(c1O)NC(=O)CN=C2c1cc(OC)c(OC)c(N(C)C)c1 | 0.0662 µM | 0.0549 µM | 0.052 µM | 0.053 µM | 0.091 µM |  |
| COc1cc(-c2cc(=O)[nH]c3c(O)c(OC)ccc23)cc(SC)c1OC | 0.0618 µM | 0.0355 µM | 0.0517 µM | 0.0288 µM | 0.07 µM |  |
| COc1ccc2c(c1O)NC(=O)CN=C2c1ccc(OC)c2c1OC(C)(C)C=C2 | 0.433 µM | 1.87 µM | 4.59 µM | 0.207 µM | 3.71 µM |  |
| COc1ccc2c(c1O)NC(=O)C(C)N=C2c1cc(OC)c(OC)c(SC)c1 (centres undefined) | 0.093 µM | 1.07 µM | 0.295 µM | 0.089 µM | 0.295 µM |  |
| COc1cc(C2=NCC(=O)Nc3c2ccc(OC)c3OP(=O)([O-])[O-])cc(SC)c1OC.[Na+].[Na+] |  |  |  |  |  | Activity [13]: 369.25 mm3; Activity [14]: 0.373 g; inhibition in vivo at 30 mg/kg [15]: 79.3%; Activity [16]: Non-Toxic; solubility [17]: Soluble |
| COc1ccc2c(c1O)NC(=O)CN=C2c1cc(OC)c(OC)c(SC)c1 | 0.0187 µM | 0.0165 µM | 0.0142 µM | 0.0108 µM | 0.0247 µM |  |
| COc1ccc(/C=C\c2cc(OC)c(OC)c(OC)c2)cc1OP(=O)([O-])[O-].[Na+].[Na+] [FOSBRETABULIN DISODIUM] |  |  |  |  |  | Activity [13]: 984.86 mm3; Activity [14]: 0.879 g; inhibition in vivo at 30 mg/kg [15]: 52.8% |
| COc1cc(C2=NCC(=O)Nc3c2ccc(OC)c3OP(=O)([O-])[O-])cc([Se]C)c1OC.[Na+].[Na+] |  |  |  |  |  | Activity [13]: 215.2 mm3; Activity [14]: 0.201 g; inhibition in vivo at 30 mg/kg [15]: 89.3%; Activity [16]: Non-Toxic; solubility [17]: Soluble |
| COc1cc(-c2cc(=O)[nH]c3c(O)c(OC)ccc23)cc([Se]C)c1OC | 0.0607 µM | 0.0517 µM | 0.022 µM | 0.124 µM | 0.069 µM |  |
